Results from ChEMBL document CHEMBL1123632, “Cardiotonic agents. 7. Inhibition of separated forms of cyclic nucleotide phosphodiesterase from guinea pig cardiac muscle by 4,5-dihydro-6-[4-(1H-imidazol-1-yl)phenyl]-3(2H)-pyridazinones and related compounds. Structure-activity relationships and correlation with in vivo positive inotropic …” (J Med Chem, 1987).

Experiments:
Canis familiaris = species: Canis familiaris; experiment: Effective dose required to increase myocardial contractility in dog.; format: functional; details: Canis lupus familiaris, Myocardium
How it was run: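 Anesthetized mongrel dogs (either sex): pentobarbital 35 mg/kg iv, then 5 mg kg⁻¹ h⁻¹ infusion. After 30-min control, compound in saline or dilute HCl/NaOH diluted with saline given iv over 1 min, cumulative half-log doses (typically four to six), 10–30 min apart.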

[1] = biological target: T1, cGMP-dependent 3',5'-cyclic phosphodiesterase (Homo sapiens, UniProt O00408); experiment: Inhibition of cGMP PDE II enzyme in guinea pig at 1E-4M concentration; details: Cavia porcellus; target entry is the homologue from another species
T1 sequence (O00408 whole entry): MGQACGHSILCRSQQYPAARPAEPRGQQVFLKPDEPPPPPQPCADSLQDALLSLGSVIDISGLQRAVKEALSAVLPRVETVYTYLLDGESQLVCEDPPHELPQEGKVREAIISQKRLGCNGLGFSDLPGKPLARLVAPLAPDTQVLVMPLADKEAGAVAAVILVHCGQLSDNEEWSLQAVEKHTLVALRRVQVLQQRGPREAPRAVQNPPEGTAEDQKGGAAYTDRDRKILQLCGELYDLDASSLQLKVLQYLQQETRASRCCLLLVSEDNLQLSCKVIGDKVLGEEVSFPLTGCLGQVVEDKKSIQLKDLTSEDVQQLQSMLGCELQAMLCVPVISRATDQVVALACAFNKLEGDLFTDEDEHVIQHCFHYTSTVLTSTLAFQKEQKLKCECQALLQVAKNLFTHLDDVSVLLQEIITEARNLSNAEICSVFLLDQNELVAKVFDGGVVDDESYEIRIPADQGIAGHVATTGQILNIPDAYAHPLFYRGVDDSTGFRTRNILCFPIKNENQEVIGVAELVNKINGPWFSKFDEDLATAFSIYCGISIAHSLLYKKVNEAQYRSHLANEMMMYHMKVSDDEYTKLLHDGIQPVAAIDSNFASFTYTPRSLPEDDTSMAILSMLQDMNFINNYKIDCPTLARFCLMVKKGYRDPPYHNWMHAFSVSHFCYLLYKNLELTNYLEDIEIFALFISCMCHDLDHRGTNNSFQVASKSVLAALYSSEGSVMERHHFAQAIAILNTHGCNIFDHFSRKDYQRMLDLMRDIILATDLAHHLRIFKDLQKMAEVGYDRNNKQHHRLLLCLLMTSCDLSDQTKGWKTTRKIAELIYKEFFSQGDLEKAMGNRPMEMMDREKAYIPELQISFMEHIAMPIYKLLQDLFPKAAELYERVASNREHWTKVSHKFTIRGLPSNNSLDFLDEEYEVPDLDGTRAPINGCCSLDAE

[2] = biological target: T1, cGMP-dependent 3',5'-cyclic phosphodiesterase; experiment: Inhibition of cGMP PDE II enzyme in guinea pig at 1E-5M concentration; details: Cavia porcellus; target entry is the homologue from another species
[3] = biological target: T1, cGMP-dependent 3',5'-cyclic phosphodiesterase; experiment: Inhibitory concentration against cGMP PDE II enzyme in guinea pig; set-up: species or system Cavia porcellus; details: target entry is the homologue from another species
Phosphodiesterase 3 [4] = biological target: T2, Phosphodiesterase 3 (Homo sapiens, UniProt Q14432+Q13370); experiment: Inhibitory concentration against cAMP PDE III enzyme in guinea pig; format: protein assay, Cavia porcellus; details: target entry is the homologue from another species
Phosphodiesterase 3 [5] = biological target: T2, Phosphodiesterase 3; experiment: Inhibition of cAMP PDE III enzyme in guinea pig at 1E-4M concentration.; format: protein assay; details: Cavia porcellus; target entry is the homologue from another species
Phosphodiesterase 3 [6] = biological target: T2, Phosphodiesterase 3; experiment: Inhibition of cAMP PDE III enzyme in guinea pig at 1E-5M concentration; format: protein assay; details: Cavia porcellus; target entry is the homologue from another species
Phosphodiesterase 1 [7] = biological target: T3, Phosphodiesterase 1 (Homo sapiens, UniProt P54750+Q01064+Q14123); experiment: Inhibition of cAMP PDE I enzyme in guinea pig at 1E-4M concentration.; format: protein assay; details: Cavia porcellus; target entry is the homologue from another species
Phosphodiesterase 1 [8] = biological target: T3, Phosphodiesterase 1; experiment: Inhibition of cAMP PDE I enzyme in guinea pig at 1E-5M concentration; format: protein assay; details: Cavia porcellus; target entry is the homologue from another species
Phosphodiesterase 1 [9] = biological target: T3, Phosphodiesterase 1; experiment: Inhibition of cGMP PDE I enzyme in guinea pig at 1E-4M concentration; format: protein assay; details: Cavia porcellus; target entry is the homologue from another species
Phosphodiesterase 1 [10] = biological target: T3, Phosphodiesterase 1; experiment: Inhibition of cGMP PDE I enzyme in guinea pig at 1E-5M concentration; format: protein assay; details: Cavia porcellus; target entry is the homologue from another species
[11] = biological target: T1, cGMP-dependent 3',5'-cyclic phosphodiesterase; experiment: Inhibitory concentration against cAMP PDE II enzyme in guinea pig; set-up: species or system Cavia porcellus; details: target entry is the homologue from another species
[12] = biological target: T1, cGMP-dependent 3',5'-cyclic phosphodiesterase; experiment: Inhibition of cAMP PDE II enzyme in guinea pig at 1E-5M concentration; details: Cavia porcellus; target entry is the homologue from another species
[13] = Ratio of IC50 values for PDE III and PDE II.
PDE I (Cavia porcellus) [14] = experiment: Inhibitory concentration against cAMP PDE I enzyme in guinea pig
PDE I (Cavia porcellus) [15] = experiment: Inhibitory concentration against cGMP PDE I enzyme in guinea pig
PDE II (Cavia porcellus) = experiment: Inhibition of cAMP PDE II enzyme in guinea pig at 1E-4M concentration.
[16] = Ratio of IC50 values for PDE III and PDE I.
[17] = biological target: T1, cGMP-dependent 3',5'-cyclic phosphodiesterase; experiment: Inhibition of cGMP PDE II enzyme in guinea pig at 1E-4M; details: Cavia porcellus; target entry is the homologue from another species

Structure (SMILES)	ED50 (Canis familiaris)	inhibition [1]	inhibition [2]	IC50 [3]	IC50 (Phosphodiesterase 3 [4])	inhibition (Phosphodiesterase 3 [5])	inhibition (Phosphodiesterase 3 [6])	inhibition (Phosphodiesterase 1 [7])	inhibition (Phosphodiesterase 1 [8])	inhibition (Phosphodiesterase 1 [9])	inhibition (Phosphodiesterase 1 [10])	IC50 [11]	inhibition [12]	Ratio [13]	IC50 (PDE I (Cavia porcellus) [14])	IC50 (PDE I (Cavia porcellus) [15])	inhibition (PDE II (Cavia porcellus))	Ratio [16]	inhibition [17]
CN1N=C(c2ccc(-n3ccnc3)cc2)CCC1=O	1 mg/kg	32%	1%	280 µM	110 µM	47%	13%	22%	1%	26%	3%	370 µM	5%	297	> 1000 µM	> 1000 µM	33%	–	–
O=C1NN=C(c2ccc(-n3ccnc3)cc2)C2CCCCC12 (centres undefined)	1 mg/kg	44%	8%	130 µM	220 µM	34%	8%	22%	1%	16%	2%	150 µM	14%	–	–	–	–	–	–
CCC1CC(=O)NN=C1c1ccc(-n2ccnc2)cc1 (centres undefined)	1 mg/kg	40%	13%	71 µM	74 µM	54%	18%	2%	1%	8%	1%	100 µM	5%	740	> 1000 µM	> 1000 µM	35%	–	–
O=C1CCC(c2ccc(-n3ccnc3)cc2)=NN1Cc1ccccc1	–	70%	18%	–	–	79%	47%	39%	1%	33%	13%	–	22%	–	–	–	70%	–	–
CC1CC(=O)NN=C1c1ccc(-n2cnc3c2CCCC3)cc1 (centres undefined) [TETRAHYDROBENXIMIDAZOLE]	0.025 mg/kg	68%	21%	43 µM	0.15 µM	90%	64%	57%	13%	54%	17%	46 µM	21%	3.2	75 µM	85 µM	65%	2	–
Cc1[nH]c(=O)c(C#N)cc1-c1ccncc1 [MILRINONE]	0.037 mg/kg	–	–	–	–	–	–	–	–	–	–	–	–	–	–	–	–	–	–
Oc1ccc(-c2ccc(-c3ncc[nH]3)cc2)nn1	0.017 mg/kg	41%	7%	180 µM	12 µM	69%	51%	18%	8%	23%	10%	190 µM	10%	–	–	–	–	–	–
O=C1CCC(c2ccc(-n3cnc(CO)c3)cc2)=NN1	0.034 mg/kg	23%	5%	350 µM	4.1 µM	68%	59%	9%	1%	9%	–	480 µM	6%	–	–	–	–	–	–
CCc1nc(C)cn1-c1ccc(C2=NNC(=O)CC2)cc1	0.1 mg/kg	44%	9%	92 µM	3.5 µM	76%	59%	51%	9%	53%	7%	170 µM	14%	–	–	–	–	–	–
O=C1CCC(c2cccc(-n3ccnc3)c2)=NN1	0.3 mg/kg	28%	10%	340 µM	40 µM	65%	28%	9%	6%	8%	3%	330 µM	10%	121	930 µM	> 1000 µM	21%	43	–
O=C1CCC(c2ccc(-n3cncn3)cc2)=NN1	–	–	7%	–	–	51%	33%	–	7%	–	6%	–	6%	–	–	–	20%	–	24%
Cc1cc(O)nnc1-c1ccc(-n2ccnc2)cc1	1.1 mg/kg	39%	8%	–	50 µM	64%	26%	24%	0%	14%	4%	–	4%	–	–	–	–	–	–
O=C1CCC(c2ccc(-n3cnc4ccccc43)cc2)=NN1	0.1 mg/kg	70%	24%	34 µM	1.2 µM	88%	66%	25%	9%	36%	9%	42 µM	24%	28.5	280 µM	220 µM	67%	4.3	–
Cc1cc(=O)[nH]nc1-c1ccc(-n2ccnc2)cc1	–	–	–	170 µM	–	–	–	–	–	–	–	210 µM	–	–	–	–	–	–	–
O=C1CCC(c2ccc(NC3=NCCO3)cc2)=NN1	–	31%	4%	–	–	68%	54%	26%	3%	12%	6%	–	9%	–	–	–	36%	–	–
O=C1CCC(c2ccc(-n3cnc4c3CCCC4)cc2)=NN1	0.064 mg/kg	69%	22%	39 µM	1.1 µM	87%	60%	38%	8%	37%	7%	49 µM	20%	–	–	–	–	–	–
